Like-named read-outs stand apart in the source and are kept apart here.
How the values were obtained:
[1] = type: in vivo, human; conditions: for Total (α+β)-HTBZ AUC0-t / Total (α+β)-HTBZ AUCinf / Total (α+β)-HTBZ Cmax / Total (α+β)-HTBZ T1/2 / α-HTBZ AUC0-t / α-HTBZ AUCinf / α-HTBZ Cmax / β-HTBZ AUC0-t / β-HTBZ AUCinf / β-HTBZ Cmax / β-HTBZ T1/2 / Total (α+β)-HTBZ Tmax / α-HTBZ Tmax / β-HTBZ Tmax: deutetrabenazine 15 mg single dose; for Total (α+β)-HTBZ AUC0-t / Total (α+β)-HTBZ AUCinf / Total (α+β)-HTBZ Cmax / Total (α+β)-HTBZ T1/2 / α-HTBZ AUC0-t / α-HTBZ AUCinf / α-HTBZ Cmax / β-HTBZ AUC0-t / β-HTBZ AUCinf / β-HTBZ Cmax / β-HTBZ T1/2: mean (CV%); for Total (α+β)-HTBZ Tmax / α-HTBZ Tmax / β-HTBZ Tmax: median (range); for Plasma concentrations of the parent compound: single administration of 15 mg deutetrabenazine or 25 mg tetrabenazine tablets, LLOQ 0.100 ng/mL
Outline: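 Randomised crossover in 25 healthy subjects, five periods over 17 days, all in clinic. Single oral dose: 15 mg of each of two test-compound tablet formulations, fed or fasted, or 25 mg non-deuterated reference fasted. Fasted means an overnight fast of ≥10 h; fed means an FDA-definition high-fat (50% calories), 800–1000 calorie meal. Plasma dihydro metabolites sampled predose and over 72 h; values below LLOQ set to LLOQ where flanked by measurable ones. Non-compartmental AUC and Cmax; ANOVA on ln values (subject, period, treatment); back-transformed geometric mean ratios with 90% CI.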

[2] = Study AUS-SD-809-CTP-07 part 2: single and repeated; type: in vivo, human; conditions: for α-HTBZ Cmin / (α+β)-HTBZ Cmin / β-HTBZ Cmin: steady state, mean (CV%); for α-HTBZ Cmin: 0-12 h; for Linear regression model slope (zero intercept) / Power regression model α (parameter = α × dose^β) / Power regression model β (exponent of dose): deutetrabenazine fed
Outline: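 Two groups of 12 healthy subjects over 20 days; the second group dosed ≥7 days after the first. Test compound given at 7.5, 15 and 22.5 mg after a standard meal; non-deuterated reference 25 mg fasted. Single doses on days 1 and 4, ≥72 h apart, with full plasma profiles. Dosing every 12 h from day 7 for 3.5 days, with predose troughs used to confirm steady state. Cmin taken as the minimum over 0–12 h. Power (parameter = α × dose^β) and zero-intercept linear regressions fitted to single-dose AUCinf, steady-state AUC0-12 and Cmax.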

[3] = type: in vivo, human
Outline: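 Healthy subjects given 18 mg test compound after a standard meal or after a high-fat meal. For the dose-proportionality arms, doses of 6, 12, 18 and 24 mg were given with a standard meal and compared as dose-normalised parameters. Plasma dihydro metabolites analysed by non-compartmental Cmax, AUC0-t and AUCinf. ANOVA on ln values; geometric mean ratios with 90% CI, back-transformed.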

[4] = Safety assessments, study AUS-SD-809-CTP-07; type: in vivo, human; conditions: for Serious AEs: healthy volunteers; for Laboratory parameters, vital signs and physical examination: single or multiple doses
Outline: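 Healthy subjects, single 15 mg dose in part 1 and single or repeated 7.5–22.5 mg doses in part 2. Adverse-event monitoring, physical examination, vital signs, standard 12-lead ECG, PHQ-9, C-SSRS and laboratory tests repeated throughout, including 72 h after each dose in part 1. For preliminary QTc assessment, triplicate digital 12-lead ECGs recorded on part 2 dosing days 1 and 4.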

[5] = test system: chorea associated with Huntington's disease; conditions: cited from earlier work
tardive dyskinesia = conditions: cited from earlier work
[6] = test system: chorea in patients with HD; conditions: 12 weeks; cited from earlier work
VMAT2 = conditions: cited from earlier work
[7] = LS geometric mean ratio deutetrabenazine 15 mg fed / tetrabenazine 25 mg fasted
[8] = deutetrabenazine 15 mg high-fat/high-calorie meal versus fasted
[9] = deutetrabenazine 15 mg, high-fat/high-calorie meal
[10] = deutetrabenazine 7.5 mg twice daily fed
[11] = deutetrabenazine 15 mg twice daily fed
[12] = deutetrabenazine 22.5 mg twice daily fed
[13] = total (α+β)-HTBZ AUC0-12 (steady state)
[14] = total (α+β)-HTBZ AUCinf (single dose)
[15] = deutetrabenazine 18 mg high-fat/high-calorie meal versus standard meal
[16] = deutetrabenazine 18 mg, high-fat/high-calorie meal
[17] = deutetrabenazine 18 mg, standard meal

Compound: [2H]C([2H])([2H])Oc1cc2c(cc1OC([2H])([2H])[2H])C1CC(=O)C(CC(C)C)CN1CC2 (stereo not shown) [Deutetrabenazine]
- Total (α+β)-HTBZ AUC0-t % ratio (90%CI) [1, 7]: 126.6 (115.8‐138.4) %
- Total (α+β)-HTBZ AUCinf % ratio (90%CI) [1, 7]: 127.7 (116.7‐139.6) %
- Total (α+β)-HTBZ Cmax % ratio (90%CI) [1, 7]: 51.4 (46.0‐57.4) %
- α-HTBZ AUCinf % ratio (90%CI) [1, 7]: 129.7 (118.1‐142.5) %
- α-HTBZ Cmax % ratio (90%CI) [1, 7]: 49.3 (44.5‐54.7) %
- β-HTBZ AUC0-t % ratio (90%CI) [1, 7]: 117.0 (104.5‐131.1) %
- β-HTBZ AUCinf % ratio (90%CI) [1, 7]: 119.9 (105.5‐136.2) %
- β-HTBZ Cmax % ratio (90%CI) [1, 7]: 55.3 (47.7‐64.2) %
- Increase of AUCinf of (α+β)-HTBZ with food ([1]; deutetrabenazine 15 mg high-fat meal vs fasted): about 11%
- Total (α+β)-HTBZ AUC0-t % ratio [1, 8]: 111.5%
- Total (α+β)-HTBZ AUCinf % ratio [1, 8]: 110.6%
- Total (α+β)-HTBZ Cmax % ratio [1, 8]: 149.7%
- Total (α+β)-HTBZ T1/2 % ratio [1, 8]: 75.3%
- Total (α+β)-HTBZ AUC0-t ([1]; fasted): 263 (45) ng·h/mL
- Total (α+β)-HTBZ AUCinf ([1]; fasted): 273 (45) ng·h/mL
- Total (α+β)-HTBZ Cmax ([1]; fasted): 22.5 (36) ng/mL
- Total (α+β)-HTBZ T1/2 ([1]; fasted): 9.4 (25) h
- α-HTBZ AUC0-t ([1]; fasted): 185 (25) ng·h/mL
- α-HTBZ AUCinf ([1]; fasted): 196 (24) ng·h/mL
- α-HTBZ Cmax ([1]; fasted): 14.2(34) ng/mL
- β-HTBZ AUC0-t ([1]; fasted): 74.2 (108) ng·h/mL
- β-HTBZ AUCinf ([1]; fasted): 81.4 (105) ng·h/mL
- β-HTBZ Cmax ([1]; fasted): 8.43 (48) ng/mL
- β-HTBZ T1/2 ([1]; fasted): 6.6 (56) h
- Total (α+β)-HTBZ Tmax ([1]; fasted): 2.3 (1.0‐8.0) h
- α-HTBZ Tmax ([1]; fasted): 2.5 (1.0‐8.0) h
- β-HTBZ Tmax ([1]; fasted): 2.5 (1.0‐8.0) h
- Total (α+β)-HTBZ AUC0-t ([1]; fed (high-fat meal)): 296 (48) ng·h/mL
- Total (α+β)-HTBZ AUCinf ([1]; fed (high-fat meal)): 305 (46) ng·h/mL
- Total (α+β)-HTBZ Cmax ([1]; fed (high-fat meal)): 33.3 (33) ng/mL
- Total (α+β)-HTBZ T1/2 ([1]; fed (high-fat meal)): 7.0 (23) h
- α-HTBZ AUC0-t ([1]; fed (high-fat meal)): 207 (30) ng·h/mL
- α-HTBZ AUCinf ([1]; fed (high-fat meal)): 217 (29) ng·h/mL
- α-HTBZ Cmax ([1]; fed (high-fat meal)): 20.8 (27) ng/mL
- β-HTBZ AUC0-t ([1]; fed (high-fat meal)): 85.6 (102) ng·h/mL
- β-HTBZ AUCinf ([1]; fed (high-fat meal)): 102 (92) ng·h/mL
- β-HTBZ Cmax ([1]; fed (high-fat meal)): 12.7 (50) ng/mL
- β-HTBZ T1/2 ([1]; fed (high-fat meal)): 4.6 (63) h
- Total (α+β)-HTBZ Tmax ([1]; fed (high-fat meal)): 6.0 (1.5‐8.0) h
- α-HTBZ Tmax ([1]; fed (high-fat meal)): 6.0 (1.0‐8.0) h
- β-HTBZ Tmax ([1]; fed (high-fat meal)): 6.0 (1.5‐8.0) h
- Total (α+β)-HTBZ AUC0-t, LS mean ([1]; deutetrabenazine 15 mg, fasted): 244.6 ng·h/mL
- Total (α+β)-HTBZ AUCinf, LS mean ([1]; deutetrabenazine 15 mg, fasted): 254.9 ng·h/mL
- Total (α+β)-HTBZ Cmax, LS mean ([1]; deutetrabenazine 15 mg, fasted): 21.2 ng/mL
- Total (α+β)-HTBZ AUC0-t, LS mean [1, 9]: 272.8 ng·h/mL
- Total (α+β)-HTBZ AUCinf, LS mean [1, 9]: 282.0 ng·h/mL
- Total (α+β)-HTBZ Cmax, LS mean [1, 9]: 31.7 ng/mL
- Total (α+β)-HTBZ T1/2, LS mean [1, 9]: 6.8 h
- Effect of food on exposure to total (α+β)-HTBZ, as measured by AUC ([1]; deutetrabenazine fed vs fasted): no effect
- Plasma concentrations of the parent compound [1]: near or at the LLOQ
- α-HTBZ Cmin [2, 10]: 7.2 (41) ng/mL
- (α+β)-HTBZ Cmin [2, 10]: 10.1 (48) ng/mL
- β-HTBZ Cmin [2, 10]: 2.8 (71) ng/mL
- α-HTBZ Cmin [2, 11]: 15.6 (37) ng/mL
- (α+β)-HTBZ Cmin [2, 11]: 21.1 (41) ng/mL
- β-HTBZ Cmin [2, 11]: 5.5 (54) ng/mL
- α-HTBZ Cmin [2, 12]: 26.3 (40) ng/mL
- (α+β)-HTBZ Cmin [2, 12]: 39.5 (59) ng/mL
- β-HTBZ Cmin [2, 12]: 13.1 (102) ng/mL
- Exposure to β-HTBZ relative to α-HTBZ ([2]; single-dose and repeated deutetrabenazine administration): approximately one‐third
- Linear regression model slope (zero intercept) [2, 13]: 32.4
- Power regression model α (parameter = α × dose^β) [2, 13]: 17.8
- Power regression model β (exponent of dose) [2, 13]: 1.2
- Linear regression model slope (zero intercept) [2, 14]: 26.9
- Power regression model α (parameter = α × dose^β) [2, 14]: 17.0
- Power regression model β (exponent of dose) [2, 14]: 1.1
- Total (α+β)-HTBZ AUC0-t % ratio [3, 15]: 107.0%
- Total (α+β)-HTBZ AUCinf % ratio [3, 15]: 106.4%
- Total (α+β)-HTBZ Cmax % ratio [3, 15]: 104.2%
- Total (α+β)-HTBZ T1/2 % ratio [3, 15]: 101.8%
- Total (α+β)-HTBZ AUC0-t, LS mean [3, 16]: 408 ng·h/mL
- Total (α+β)-HTBZ AUCinf, LS mean [3, 16]: 419 ng·h/mL
- Total (α+β)-HTBZ Cmax, LS mean [3, 16]: 48.4 ng/mL
- Total (α+β)-HTBZ AUC0-t, LS mean [3, 17]: 382 ng·h/mL
- Total (α+β)-HTBZ AUCinf, LS mean [3, 17]: 394 ng·h/mL
- Total (α+β)-HTBZ Cmax, LS mean [3, 17]: 46.5 ng/mL
- Total (α+β)-HTBZ T1/2, LS mean [3, 17]: 9.7 h
- Serious AEs [4]: No serious AEs
- Most frequent AEs reported as possibly drug related ([4]; in vivo): Somnolence and headache
- Subjects with change from predose in QTc of >30 milliseconds ([4]; in vivo): No subject
- Subjects with postdose QTc > 450 milliseconds ([4]; in vivo): No subject
- Tolerability ([4]; single 15 mg (part 1) and single/repeated 7.5-22.5 mg (part 2)): well tolerated
- Laboratory parameters, vital signs and physical examination [4]: no clinically significant abnormalities
- Mean difference in total maximal chorea score compared with placebo treatment [5]: −2.5 unit
- Mean Unified Huntington's Disease Rating Scale total maximal chorea score ([5]; weeks 9-12, twice a day, baseline 12.1): 7.7
- Change in the Abnormal Involuntary Movement Scale scores (tardive dyskinesia): significantly reduced TD

Compound: COc1cc2c(cc1OC)C1CC(=O)C(CC(C)C)CN1CC2 (stereo not shown) [Tetrabenazine, reference compound]
- Plasma concentrations of the parent compound [1]: near or at the LLOQ
- Serious AEs [4]: One serious AE of vessel puncture‐site reaction
- Subjects with change from predose in QTc of >30 milliseconds ([4]; in vivo): No subject
- Subjects with postdose QTc > 450 milliseconds ([4]; in vivo): No subject
- Laboratory parameters, vital signs and physical examination [4]: no clinically significant abnormalities
- Chorea severity compared with placebo-treated patients [6]: significantly reduced chorea severity

Compound: COc1cc2c(cc1OC)[C@H]1C[C@H](O)[C@H](CC(C)C)CN1CC2 [β‐HTBZ, β‐dihydrotetrabenazine]
- Inhibition of VMAT2 (VMAT2): potent inhibitors

Compound: α‐dihydrotetrabenazine [α‐HTBZ]
- Inhibition of VMAT2 (VMAT2): potent inhibitors

From paper PMC8246815 (Clinical Pharmacology in Drug Development, 2020)
